According to ChEMBL document CHEMBL1135734, “Side-chain lactam-bridge conformational constraints differentiate the activities of salmon and human calcitonins and reveal a new design concept for potent calcitonin analogues” (J Med Chem, 2002):
Positions of bridges follow the written chain, without caps; N, C: chain ends. Non-standard residues stand in square brackets, D forms with d. Residues, ends and D or L forms follow the SMILES beside them. Nle = CCCC[C@H](N)C(=O)O; Orn = NCCC[C@H](N)C(=O)O

Key:
[1] = target: T1, Calcitonin receptor (Homo sapiens) (UniProt P30988)
T1 sequence (whole entry): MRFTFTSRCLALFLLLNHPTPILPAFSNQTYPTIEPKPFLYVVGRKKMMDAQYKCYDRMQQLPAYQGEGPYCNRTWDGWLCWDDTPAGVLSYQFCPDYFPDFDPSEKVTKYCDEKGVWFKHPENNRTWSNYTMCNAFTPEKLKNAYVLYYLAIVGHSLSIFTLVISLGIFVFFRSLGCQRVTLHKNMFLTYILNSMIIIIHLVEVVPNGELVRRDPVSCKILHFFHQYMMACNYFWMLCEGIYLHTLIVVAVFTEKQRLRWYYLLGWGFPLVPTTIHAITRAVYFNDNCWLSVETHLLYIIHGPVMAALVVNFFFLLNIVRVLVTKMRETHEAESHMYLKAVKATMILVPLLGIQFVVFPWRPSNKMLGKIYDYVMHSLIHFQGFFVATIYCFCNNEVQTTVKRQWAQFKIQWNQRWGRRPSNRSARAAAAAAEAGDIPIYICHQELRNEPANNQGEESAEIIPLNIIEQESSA

[2] = target: T2, Calcitonin receptor (Rattus norvegicus) (UniProt P32214); experiment: Affinity for calcitonin receptor of rat brain relative to [125I]-salmon calcitonin
T2 sequence (whole entry): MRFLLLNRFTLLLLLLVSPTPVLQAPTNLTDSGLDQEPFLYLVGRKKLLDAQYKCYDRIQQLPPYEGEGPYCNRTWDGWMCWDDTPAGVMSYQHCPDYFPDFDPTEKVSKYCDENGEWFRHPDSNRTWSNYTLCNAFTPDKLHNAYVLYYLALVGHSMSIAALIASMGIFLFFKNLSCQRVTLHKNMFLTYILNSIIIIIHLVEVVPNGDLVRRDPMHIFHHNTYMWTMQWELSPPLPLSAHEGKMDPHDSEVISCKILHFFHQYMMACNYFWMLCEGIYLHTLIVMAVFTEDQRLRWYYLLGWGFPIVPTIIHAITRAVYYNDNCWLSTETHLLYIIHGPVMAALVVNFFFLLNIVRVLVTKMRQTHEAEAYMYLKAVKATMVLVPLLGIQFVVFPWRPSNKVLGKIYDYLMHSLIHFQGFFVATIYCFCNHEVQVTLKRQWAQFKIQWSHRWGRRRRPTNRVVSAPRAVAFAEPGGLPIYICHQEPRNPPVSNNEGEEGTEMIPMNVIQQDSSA
Summary of the method: (§1)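 Male Sprague–Dawley rat (250–350 g) brain membranes (~0.63 mg protein/tube) were shaken on ice for 30 min with 10 pM final [125I-Tyr22]sCT and competitor in 50 mM Tris-HCl pH 7.4 with 34 μM bacitracin. Tubes were centrifuged and the pellets washed, SDS-solubilized and scintillation counted. Nonspecific binding was taken with 1 μM sCT. IC50 came from probit analysis, and relative affinity set sCT = 100%.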

Calcitonin receptor [3] = target: T3, Calcitonin receptor (Homo sapiens, UniProt P30988); experiment: Inhibition of [125I]-salmon calcitonin (sCT) binding to human calcitonin receptor I1 expressed in HEK293 cells; format: cell-based; conditions: hek293
T3 sequence (P30988 whole entry): T1 sequence (whole entry)

Calcitonin receptor [4] = target: T4, Calcitonin receptor (Rattus norvegicus, UniProt P32214); experiment: Displacement of [125I]-salmon calcitonin (sCT) from calcitonin receptor of rat brain
T4 sequence (P32214 whole entry): T2 sequence (whole entry)
Summary of the method: as §1

SMILES	ED50 [1]	Relative affinity [2]	Ki (Calcitonin receptor [3])	IC50 (Calcitonin receptor [4])
CC(C)C[C@H](NC(=O)[C@H](CCCCN)NC(=O)CNC(=O)[C@H](CC(C)C)NC(=O)[C@@H](NC(=O)[C@H](CS)NC(=O)[C@@H](NC(=O)[C@H](CO)NC(=O)[C@H](CC(C)C)NC(=O)[C@H](CC(N)=O)NC(=O)[C@H](CO)NC(=O)[C@@H](N)CS)[C@@H](C)O)C(C)C)C(=O)N[C@@H](CO)C(=O)N[C@@H](CCC(N)=O)C(=O)N[C@@H](CCC(=O)O)C(=O)N[C@@H](CC(C)C)C(=O)N[C@@H](Cc1c[nH]cn1)C(=O)N[C@@H](CCCCN)C(=O)N[C@@H](CC(C)C)C(=O)N[C@@H](CCC(N)=O)C(=O)N[C@H](C(=O)N[C@@H](Cc1ccc(O)cc1)C(=O)N1CCC[C@@H]1C(=O)N[C@@H](CCCN=C(N)N)C(=O)N[C@H](C(=O)N[C@@H](CC(N)=O)C(=O)N[C@H](C(=O)NCC(=O)N[C@@H](CO)C(=O)NCC(=O)N[C@H](C(=O)N1CCC[C@@H]1C(N)=O)[C@@H](C)O)[C@@H](C)O)[C@@H](C)O)[C@@H](C)O	0.115 nM	100		
CC(C)C[C@H](NC(=O)[C@H](CCCCN)NC(=O)CNC(=O)[C@H](CC(C)C)NC(=O)[C@@H](NC(=O)[C@H](CS)NC(=O)[C@@H](NC(=O)[C@H](CO)NC(=O)[C@H](CC(C)C)NC(=O)[C@H](CC(N)=O)NC(=O)[C@H](CO)NC(=O)[C@@H](N)CS)[C@@H](C)O)C(C)C)C(=O)N[C@@H](CO)C(=O)N[C@@H](CCC(N)=O)C(=O)N[C@@H](CCC(=O)O)C(=O)N[C@@H](CC(C)C)C(=O)N[C@H]1CC(=O)NCCCC[C@@H](C(=O)N[C@@H](Cc2ccc(O)cc2)C(=O)N2CCC[C@@H]2C(=O)N[C@@H](CCCN=C(N)N)C(=O)N[C@H](C(=O)N[C@@H](CC(N)=O)C(=O)N[C@H](C(=O)NCC(=O)N[C@@H](CO)C(=O)NCC(=O)N[C@H](C(=O)N2CCC[C@@H]2C(N)=O)[C@@H](C)O)[C@@H](C)O)[C@@H](C)O)NC(=O)[C@H](Cc2cn(N)cn2)NC(=O)[C@H](CC(C)C)NC(=O)[C@H](CCCCN)NC1=O	0.075 nM	210		
CC[C@H](C)[C@H](NC(=O)[C@H](C)NC(=O)[C@@H](NC(=O)[C@H](CCC(N)=O)NC(=O)[C@H]1CCCN1C(=O)[C@H](Cc1ccccc1)NC(=O)[C@@H](N[C@@H](Cc1c[nH]cn1)C(=O)N1CCC[C@H]1C(=O)[C@H](CCCCN)NC(=O)[C@H](CC(N)=O)NC(=O)[C@H](Cc1ccccc1)NC(=O)[C@H](CC(=O)O)NC(=O)[C@H](CCC(N)=O)NC(=O)[C@@H](NC(=O)[C@H](Cc1ccc(O)cc1)NC(=O)[C@@H](NC(=O)CNC(=O)[C@H](CC(C)C)NC(=O)[C@H](CCSC)NC(=O)[C@H](CS)NC(=O)[C@@H](NC(=O)[C@H](CO)NC(=O)[C@H](CC(C)C)NC(=O)[C@H](CC(N)=O)NC(=O)CNC(=O)[C@@H](N)CS)[C@@H](C)O)[C@@H](C)O)[C@@H](C)O)[C@@H](C)O)[C@@H](C)O)C(=O)NCC(=O)N[C@H](C(=O)NCC(=O)N[C@@H](C)C(=O)N1CCC[C@@H]1C(N)=O)C(C)C	22 nM	< 0.0075		
CCCC[C@H](NC(=O)[C@H](CS)NC(=O)[C@@H](NC(=O)[C@H](CO)NC(=O)[C@H](CC(C)C)NC(=O)[C@H](CC(N)=O)NC(=O)CNC(=O)[C@@H](N)CS)[C@@H](C)O)C(=O)N[C@@H](CC(C)C)C(=O)NCC(=O)N[C@H](C(=O)N[C@@H](Cc1ccccc1)C(=O)N[C@H](C(=O)N[C@@H](CCC(N)=O)C(=O)N[C@@H](CC(=O)O)C(=O)N[C@@H](Cc1ccccc1)C(=O)N[C@H]1CC(=O)NCCC[C@@H](C(=O)N[C@@H](Cc2ccc(O)cc2)C(=O)N2CCC[C@H]2C(=O)N[C@@H](CCC(N)=O)C(=O)N[C@H](C(=O)N[C@@H](C)C(=O)N[C@H](C(=O)NCC(=O)N[C@H](C(=O)NCC(=O)N[C@@H](C)C(=O)N2CCC[C@H]2C(N)=O)C(C)C)[C@@H](C)CC)[C@@H](C)O)NC(=O)[C@H](Cc2c[nH]cn2)NC(=O)[C@H](Cc2ccccc2)NC(=O)[C@H](CCCCN)NC1=O)[C@@H](C)O)[C@@H](C)O (H-CGNLSTC[Nle]LGTFTQDFDKFH[Orn]YPQTAIGVGAP-NH2; lactam 17-21)			0.56 nM	5.39 nM
CC(C)C[C@H](NC(=O)[C@H](CCCCN)NC(=O)CNC(=O)[C@H](CC(C)C)NC(=O)[C@@H](NC(=O)[C@H](CS)NC(=O)[C@@H](NC(=O)[C@H](CO)NC(=O)[C@H](CC(C)C)NC(=O)[C@H](CC(N)=O)NC(=O)[C@H](CO)NC(=O)[C@@H](N)CS)[C@@H](C)O)C(C)C)C(=O)N[C@@H](CO)C(=O)N[C@@H](CCC(N)=O)C(=O)N[C@@H](CCC(=O)O)C(=O)N[C@@H](CC(C)C)C(=O)N[C@H]1CC(=O)NCCCC[C@@H](C(=O)N[C@@H](Cc2ccc(O)cc2)C(=O)N2CCC[C@H]2C(=O)N[C@@H](CCCN=C(N)N)C(=O)N[C@H](C(=O)N[C@@H](CC(N)=O)C(=O)N[C@H](C(=O)NCC(=O)N[C@@H](CO)C(=O)NCC(=O)N[C@H](C(=O)N2CCC[C@H]2C(N)=O)[C@@H](C)O)[C@@H](C)O)[C@@H](C)O)NC(=O)[C@H](Cc2c[nH]cn2)NC(=O)[C@H](CC(C)C)NC(=O)[C@H](CCCCN)NC1=O (H-CSNLSTCVLGKLSQELDKLHKYPRTNTGSGTP-NH2; lactam 17-21)			0.05 nM	0.18 nM
CCCC[C@H](NC(=O)[C@H](Cc1c[nH]cn1)NC(=O)[C@H](CC(C)C)NC(=O)[C@H](CCCCN)NC(=O)[C@H](CC(N)=O)NC(=O)[C@H](CC(C)C)NC(=O)[C@H](CCC(=O)O)NC(=O)[C@H](CCC(N)=O)NC(=O)[C@H](CO)NC(=O)[C@H](CC(C)C)NC(=O)[C@H](CCCCN)NC(=O)CNC(=O)[C@H](CC(C)C)NC(=O)[C@@H](NC(=O)[C@@H]1CSSC[C@H](N)C(=O)N[C@@H](CO)C(=O)N[C@@H](CC(N)=O)C(=O)N[C@@H](CC(C)C)C(=O)N[C@@H](CO)C(=O)N[C@@H]([C@@H](C)O)C(=O)N1)C(C)C)C(=O)N[C@@H](Cc1ccc(O)cc1)C(=O)N1CCC[C@H]1C(=O)N[C@@H](CCCN=C(N)N)C(=O)N[C@H](C(=O)N[C@@H](CC(N)=O)C(=O)N[C@H](C(=O)NCC(=O)N[C@@H](CO)C(=O)NCC(=O)N[C@H](C(=O)N1CCC[C@H]1C(N)=O)[C@@H](C)O)[C@@H](C)O)[C@@H](C)O (H-CSNLSTCVLGKLSQELNKLH[Nle]YPRTNTGSGTP-NH2; disulfide 1-7)			0.069 nM	0.408 nM
CC[C@H](C)[C@H](NC(=O)[C@H](C)NC(=O)[C@@H](NC(=O)[C@H](CCC(N)=O)NC(=O)[C@@H]1CCCN1C(=O)[C@H](Cc1ccccc1)NC(=O)[C@@H]1CCCCNC(=O)C[C@H](NC(=O)[C@H](Cc2ccccc2)NC(=O)[C@H](CC(=O)O)NC(=O)[C@H](CCC(N)=O)NC(=O)[C@@H](NC(=O)[C@H](Cc2ccc(O)cc2)NC(=O)[C@@H](NC(=O)CNC(=O)[C@H](CC(C)C)NC(=O)[C@H](CCSC)NC(=O)[C@@H]2CSSC[C@H](N)C(=O)NCC(=O)N[C@@H](CC(N)=O)C(=O)N[C@@H](CC(C)C)C(=O)N[C@@H](CO)C(=O)N[C@@H]([C@@H](C)O)C(=O)N2)[C@@H](C)O)[C@@H](C)O)C(=O)N[C@@H](CCCCN)C(=O)N[C@@H](Cc2ccccc2)C(=O)N[C@@H](Cc2cnc[nH]2)C(=O)N1)[C@@H](C)O)C(=O)NCC(=O)N[C@H](C(=O)NCC(=O)N[C@@H](C)C(=O)N1CCC[C@H]1C(N)=O)C(C)C (H-CGNLSTCMLGTYTQDFDKFHKFPQTAIGVGAP-NH2; disulfide 1-7; lactam 17-21)			195 nM	60 nM
CC[C@H](C)[C@H](NC(=O)[C@H](C)NC(=O)[C@@H](NC(=O)[C@H](CCC(N)=O)NC(=O)[C@@H]1CCCN1C(=O)[C@H](Cc1ccccc1)NC(=O)[C@@H](NC(=O)[C@H](Cc1c[nH]cn1)NC(=O)[C@H](CCCCN)NC(=O)[C@@H]1CCCN1C(=O)[C@H](CC(N)=O)NC(=O)[C@H](Cc1ccccc1)NC(=O)[C@H](CC(=O)O)NC(=O)[C@H](CCC(N)=O)NC(=O)[C@@H](NC(=O)[C@H](Cc1ccc(O)cc1)NC(=O)[C@@H](NC(=O)CNC(=O)[C@H](CC(C)C)NC(=O)[C@H](CCSC)NC(=O)[C@@H]1CSSC[C@H](N)C(=O)NCC(=O)N[C@@H](CC(N)=O)C(=O)N[C@@H](CC(C)C)C(=O)N[C@@H](CO)C(=O)N[C@@H]([C@@H](C)O)C(=O)N1)[C@@H](C)O)[C@@H](C)O)[C@@H](C)O)[C@@H](C)O)C(=O)NCC(=O)N[C@H](C(=O)NCC(=O)N[C@@H](C)C(=O)N1CCC[C@H]1C(N)=O)C(C)C (H-CGNLSTCMLGTYTQDFNPKHTFPQTAIGVGAP-NH2; disulfide 1-7)			2570 nM	> 5000 nM
